ChEMBL document CHEMBL3769320, “Cell Penetrant Inhibitors of the KDM4 and KDM5 Families of Histone Lysine Demethylases. 2. Pyrido[3,4-d]pyrimidin-4(3H)-one Derivatives” (J Med Chem, 2016)

Tests used:
[1] = molecular target: T1, Lysine-specific demethylase 4C (Homo sapiens, UniProt Q9H3R0); experiment: Inhibition of N-terminal his-tagged human KDM4C expressed in Escherichia coli BL21(DE3) using trimethylated peptide substrate by RFMS assay
T1 sequence (Q9H3R0 whole entry): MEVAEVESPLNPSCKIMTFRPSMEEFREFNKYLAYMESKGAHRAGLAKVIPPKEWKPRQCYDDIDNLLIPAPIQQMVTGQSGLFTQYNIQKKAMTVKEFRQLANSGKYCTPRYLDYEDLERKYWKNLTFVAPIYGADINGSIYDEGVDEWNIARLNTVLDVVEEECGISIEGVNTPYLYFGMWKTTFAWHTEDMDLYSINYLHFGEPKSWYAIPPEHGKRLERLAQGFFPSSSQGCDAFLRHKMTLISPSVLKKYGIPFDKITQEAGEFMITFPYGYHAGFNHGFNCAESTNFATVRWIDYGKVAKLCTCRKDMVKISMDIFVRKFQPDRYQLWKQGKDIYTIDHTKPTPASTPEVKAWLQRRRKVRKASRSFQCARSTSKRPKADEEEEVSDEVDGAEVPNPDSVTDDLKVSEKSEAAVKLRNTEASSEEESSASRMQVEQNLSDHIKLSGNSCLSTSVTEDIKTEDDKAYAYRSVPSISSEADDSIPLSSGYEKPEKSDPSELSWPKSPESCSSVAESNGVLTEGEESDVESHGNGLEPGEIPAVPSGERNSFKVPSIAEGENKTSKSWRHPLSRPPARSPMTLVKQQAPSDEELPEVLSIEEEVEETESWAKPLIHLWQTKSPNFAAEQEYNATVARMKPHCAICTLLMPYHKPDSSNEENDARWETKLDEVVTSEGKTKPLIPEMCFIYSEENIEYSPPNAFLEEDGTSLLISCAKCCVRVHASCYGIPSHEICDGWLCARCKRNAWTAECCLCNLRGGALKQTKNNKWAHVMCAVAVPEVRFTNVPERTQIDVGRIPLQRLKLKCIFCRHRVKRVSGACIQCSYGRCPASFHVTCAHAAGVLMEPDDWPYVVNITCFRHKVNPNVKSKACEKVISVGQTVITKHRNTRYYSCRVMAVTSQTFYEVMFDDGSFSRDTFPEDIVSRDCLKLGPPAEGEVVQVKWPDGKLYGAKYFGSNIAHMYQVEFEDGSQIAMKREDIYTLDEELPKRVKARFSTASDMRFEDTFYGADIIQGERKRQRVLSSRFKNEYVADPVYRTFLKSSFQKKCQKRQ

physchem = settings: buffer, pH 7.4
[2] = molecular target: T2, Lysine-specific demethylase 4A (Homo sapiens, UniProt O75164); experiment: Inhibition of KDM4A (unknown origin) by RFMS assay
T2 sequence (O75164 whole entry): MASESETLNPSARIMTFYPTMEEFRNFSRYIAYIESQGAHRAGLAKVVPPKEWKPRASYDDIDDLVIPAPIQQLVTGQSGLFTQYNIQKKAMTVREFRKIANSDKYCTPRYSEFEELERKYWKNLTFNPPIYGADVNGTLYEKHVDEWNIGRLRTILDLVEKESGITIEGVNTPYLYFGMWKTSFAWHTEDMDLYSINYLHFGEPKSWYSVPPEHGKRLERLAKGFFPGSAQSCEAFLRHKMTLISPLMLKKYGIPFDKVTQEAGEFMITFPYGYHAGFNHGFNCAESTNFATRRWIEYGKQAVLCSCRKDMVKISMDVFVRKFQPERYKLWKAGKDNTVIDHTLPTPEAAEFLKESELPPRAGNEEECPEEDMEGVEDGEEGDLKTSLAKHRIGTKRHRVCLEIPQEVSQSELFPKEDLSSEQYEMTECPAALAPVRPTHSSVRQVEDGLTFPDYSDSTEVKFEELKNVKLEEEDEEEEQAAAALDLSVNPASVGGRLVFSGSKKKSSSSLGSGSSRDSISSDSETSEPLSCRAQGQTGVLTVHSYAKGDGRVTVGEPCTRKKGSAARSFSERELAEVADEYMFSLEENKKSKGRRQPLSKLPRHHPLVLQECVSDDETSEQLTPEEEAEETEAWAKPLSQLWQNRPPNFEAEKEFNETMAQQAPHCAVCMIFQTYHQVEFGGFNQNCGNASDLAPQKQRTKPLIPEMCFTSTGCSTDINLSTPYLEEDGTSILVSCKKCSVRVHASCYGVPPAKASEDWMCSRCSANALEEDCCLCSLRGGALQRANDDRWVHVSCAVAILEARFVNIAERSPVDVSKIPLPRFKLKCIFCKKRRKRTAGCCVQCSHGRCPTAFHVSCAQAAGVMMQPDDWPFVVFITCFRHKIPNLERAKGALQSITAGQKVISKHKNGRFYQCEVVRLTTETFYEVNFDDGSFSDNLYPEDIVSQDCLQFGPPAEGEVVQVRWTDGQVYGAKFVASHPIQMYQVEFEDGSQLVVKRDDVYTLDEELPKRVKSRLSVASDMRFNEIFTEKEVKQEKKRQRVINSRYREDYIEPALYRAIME

[3] = molecular target: T3, Lysine-specific demethylase 4D (Homo sapiens, UniProt Q6B0I6); experiment: Inhibition of KDM4D (unknown origin) by RFMS assay
T3 sequence (Q6B0I6 whole entry): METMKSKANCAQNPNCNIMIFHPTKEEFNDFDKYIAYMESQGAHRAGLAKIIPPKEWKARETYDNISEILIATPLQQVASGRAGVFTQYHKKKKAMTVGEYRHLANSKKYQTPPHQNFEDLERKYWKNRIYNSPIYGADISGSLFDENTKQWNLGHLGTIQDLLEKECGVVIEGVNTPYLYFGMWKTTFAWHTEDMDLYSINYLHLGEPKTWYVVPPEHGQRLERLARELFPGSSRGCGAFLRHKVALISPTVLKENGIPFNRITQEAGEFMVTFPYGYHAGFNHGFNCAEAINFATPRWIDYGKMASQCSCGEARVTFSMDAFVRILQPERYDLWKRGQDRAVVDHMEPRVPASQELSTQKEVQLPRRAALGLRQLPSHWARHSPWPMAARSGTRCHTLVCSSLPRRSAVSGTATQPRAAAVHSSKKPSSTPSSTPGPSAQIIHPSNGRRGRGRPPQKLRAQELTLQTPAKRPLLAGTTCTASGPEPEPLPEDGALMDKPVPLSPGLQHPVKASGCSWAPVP

[4] = molecular target: T4, Lysine-specific demethylase 4E (Homo sapiens, UniProt B2RXH2); experiment: Inhibition of KDM4E (unknown origin) by RFMS assay
T4 sequence (B2RXH2 whole entry): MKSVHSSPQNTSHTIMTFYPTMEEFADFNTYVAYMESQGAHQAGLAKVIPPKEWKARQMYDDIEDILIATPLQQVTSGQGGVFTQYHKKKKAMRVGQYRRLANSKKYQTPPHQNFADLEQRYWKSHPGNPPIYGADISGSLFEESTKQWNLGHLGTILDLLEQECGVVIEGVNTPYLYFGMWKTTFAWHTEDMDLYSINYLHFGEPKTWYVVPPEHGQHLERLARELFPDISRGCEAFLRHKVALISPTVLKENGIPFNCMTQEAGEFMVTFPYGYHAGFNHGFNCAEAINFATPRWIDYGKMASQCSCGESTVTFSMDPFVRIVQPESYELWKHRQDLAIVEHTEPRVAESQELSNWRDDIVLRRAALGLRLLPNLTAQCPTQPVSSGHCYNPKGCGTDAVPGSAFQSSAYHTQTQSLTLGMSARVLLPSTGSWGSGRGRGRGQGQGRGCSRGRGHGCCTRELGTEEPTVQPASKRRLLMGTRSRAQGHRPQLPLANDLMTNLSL

[5] = molecular target: Lysine-specific demethylase 6B (Homo sapiens, UniProt O15054); experiment: Inhibition of KDM6B (unknown origin) by RFMS assay
Prolyl hydroxylase EGLN3 = Prolyl hydroxylase EGLN3 (Homo sapiens, UniProt Q9H6Z9); experiment: Inhibition of full-length EGLN3 (unknown origin) expressed in Escherichia coli BL21(DE3) cells by HTRF assay
[6] = molecular target: T1, Lysine-specific demethylase 4C; experiment: Inhibition of N-terminal his-tagged full-length human KDM4C transfected in U2OS cells assessed as inhibition of H3K9Me3 demethylation for 24 hrs; format: cell-based
[7] = molecular target: T5, Lysine-specific demethylase 5C (Homo sapiens, UniProt P41229); experiment: Inhibition of KDM5C catalytic domain (1 -764 aa) (unknown origin) expressed in Sf9 cells using H3K4Me3 peptide as substrate by RFMS assay
[8] = molecular target: T5, Lysine-specific demethylase 5C; experiment: Inhibition of human KDM5C transfected in U2OS cells assessed as inhibition of […] demethylation for 24 hrs; format: cell-based
Method in brief: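 High-content cell imaging assay in U2OS cells overexpressing KDM5C, the same cell type as the KDM4C cellular mechanistic assay. Cellular potency reported as pIC50.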

[9] = molecular target: T1, Lysine-specific demethylase 4C; experiment: Inhibition of N-terminal HALO-tagged full-length human KDM4C transfected in U2OS cells assessed as inhibition of H3K9Me3 demethylation for 24 hrs

T5 sequence (P41229 whole entry, the tested form may be a part): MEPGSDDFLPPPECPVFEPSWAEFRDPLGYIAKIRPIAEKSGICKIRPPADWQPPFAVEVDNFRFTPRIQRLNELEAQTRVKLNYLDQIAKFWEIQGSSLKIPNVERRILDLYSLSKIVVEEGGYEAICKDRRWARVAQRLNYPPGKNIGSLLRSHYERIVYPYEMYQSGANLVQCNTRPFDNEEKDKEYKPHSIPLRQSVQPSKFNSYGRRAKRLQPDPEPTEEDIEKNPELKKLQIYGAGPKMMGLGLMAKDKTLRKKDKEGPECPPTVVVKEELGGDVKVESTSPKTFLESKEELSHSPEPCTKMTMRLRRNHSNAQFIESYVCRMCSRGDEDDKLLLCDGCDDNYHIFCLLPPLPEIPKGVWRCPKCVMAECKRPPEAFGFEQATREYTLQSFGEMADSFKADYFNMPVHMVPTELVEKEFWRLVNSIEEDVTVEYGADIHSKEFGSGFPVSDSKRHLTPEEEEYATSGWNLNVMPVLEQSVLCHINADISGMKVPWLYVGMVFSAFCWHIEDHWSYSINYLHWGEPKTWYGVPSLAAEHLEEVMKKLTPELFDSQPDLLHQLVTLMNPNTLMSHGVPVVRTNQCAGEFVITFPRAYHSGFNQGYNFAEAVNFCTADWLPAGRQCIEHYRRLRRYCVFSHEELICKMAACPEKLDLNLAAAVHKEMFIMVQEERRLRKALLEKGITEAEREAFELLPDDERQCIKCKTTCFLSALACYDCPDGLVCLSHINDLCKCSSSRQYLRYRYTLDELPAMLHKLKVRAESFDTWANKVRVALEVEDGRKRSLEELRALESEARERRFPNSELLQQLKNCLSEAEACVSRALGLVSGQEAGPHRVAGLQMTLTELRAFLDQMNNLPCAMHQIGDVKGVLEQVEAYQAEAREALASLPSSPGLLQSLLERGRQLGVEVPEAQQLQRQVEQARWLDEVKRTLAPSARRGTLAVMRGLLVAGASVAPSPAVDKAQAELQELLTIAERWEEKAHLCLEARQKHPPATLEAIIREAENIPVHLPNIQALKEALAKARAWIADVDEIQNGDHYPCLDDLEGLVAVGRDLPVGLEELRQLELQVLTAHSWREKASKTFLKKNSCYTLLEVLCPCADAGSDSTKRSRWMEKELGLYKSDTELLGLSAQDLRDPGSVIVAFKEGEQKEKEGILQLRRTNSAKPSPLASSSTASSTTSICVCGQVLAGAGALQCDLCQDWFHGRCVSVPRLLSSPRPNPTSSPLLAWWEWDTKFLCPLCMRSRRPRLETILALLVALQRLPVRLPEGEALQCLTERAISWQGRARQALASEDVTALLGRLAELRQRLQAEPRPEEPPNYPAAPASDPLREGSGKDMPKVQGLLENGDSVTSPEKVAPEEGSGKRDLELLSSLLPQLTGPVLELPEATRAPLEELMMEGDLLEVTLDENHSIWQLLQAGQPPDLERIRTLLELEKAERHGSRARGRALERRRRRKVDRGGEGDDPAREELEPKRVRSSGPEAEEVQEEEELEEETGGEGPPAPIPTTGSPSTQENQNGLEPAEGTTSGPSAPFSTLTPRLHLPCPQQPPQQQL
Lysine-specific demethylase 6B, sequence (O15054 whole entry): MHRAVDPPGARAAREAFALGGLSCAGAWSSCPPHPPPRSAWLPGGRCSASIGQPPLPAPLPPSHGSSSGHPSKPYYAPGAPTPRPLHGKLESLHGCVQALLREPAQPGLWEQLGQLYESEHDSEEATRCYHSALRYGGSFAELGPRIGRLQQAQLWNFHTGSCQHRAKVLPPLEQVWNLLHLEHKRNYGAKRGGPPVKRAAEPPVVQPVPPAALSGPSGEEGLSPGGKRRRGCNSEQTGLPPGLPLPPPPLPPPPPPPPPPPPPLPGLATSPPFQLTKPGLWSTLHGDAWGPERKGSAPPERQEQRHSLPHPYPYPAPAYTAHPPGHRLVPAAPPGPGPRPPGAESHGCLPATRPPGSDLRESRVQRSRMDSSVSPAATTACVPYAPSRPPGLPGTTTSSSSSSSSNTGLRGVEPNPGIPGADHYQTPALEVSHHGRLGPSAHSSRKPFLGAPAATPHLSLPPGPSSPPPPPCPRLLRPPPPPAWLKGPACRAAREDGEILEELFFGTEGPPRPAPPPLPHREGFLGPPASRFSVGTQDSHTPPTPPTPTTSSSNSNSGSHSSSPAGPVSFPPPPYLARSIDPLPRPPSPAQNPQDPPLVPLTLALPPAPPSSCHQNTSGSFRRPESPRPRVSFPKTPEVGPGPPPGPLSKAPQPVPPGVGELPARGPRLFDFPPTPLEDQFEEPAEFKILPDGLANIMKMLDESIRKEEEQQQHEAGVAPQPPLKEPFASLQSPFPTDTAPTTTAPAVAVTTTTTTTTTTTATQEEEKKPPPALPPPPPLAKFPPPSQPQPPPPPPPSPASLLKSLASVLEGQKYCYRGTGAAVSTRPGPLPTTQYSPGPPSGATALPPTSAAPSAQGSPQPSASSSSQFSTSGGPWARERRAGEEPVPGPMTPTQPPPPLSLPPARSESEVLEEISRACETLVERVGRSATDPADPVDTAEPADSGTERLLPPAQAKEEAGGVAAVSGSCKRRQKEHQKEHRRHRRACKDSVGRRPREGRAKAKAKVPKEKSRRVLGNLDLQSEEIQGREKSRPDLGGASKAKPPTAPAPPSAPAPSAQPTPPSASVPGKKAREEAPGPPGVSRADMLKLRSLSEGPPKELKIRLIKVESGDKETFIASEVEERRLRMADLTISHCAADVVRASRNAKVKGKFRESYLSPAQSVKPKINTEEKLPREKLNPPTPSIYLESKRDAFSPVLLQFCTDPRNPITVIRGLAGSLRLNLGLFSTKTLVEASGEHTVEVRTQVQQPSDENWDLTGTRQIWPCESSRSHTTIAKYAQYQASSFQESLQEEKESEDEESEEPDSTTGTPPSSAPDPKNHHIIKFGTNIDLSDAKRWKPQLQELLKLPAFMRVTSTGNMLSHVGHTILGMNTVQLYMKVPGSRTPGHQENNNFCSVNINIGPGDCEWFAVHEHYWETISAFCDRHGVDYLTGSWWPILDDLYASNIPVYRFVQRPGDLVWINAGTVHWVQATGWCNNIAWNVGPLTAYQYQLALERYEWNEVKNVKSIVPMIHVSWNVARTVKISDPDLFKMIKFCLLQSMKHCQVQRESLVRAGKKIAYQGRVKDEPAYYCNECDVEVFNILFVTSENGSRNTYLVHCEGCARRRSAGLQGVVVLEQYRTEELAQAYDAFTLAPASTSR
Prolyl hydroxylase EGLN3, sequence (Q9H6Z9 whole entry): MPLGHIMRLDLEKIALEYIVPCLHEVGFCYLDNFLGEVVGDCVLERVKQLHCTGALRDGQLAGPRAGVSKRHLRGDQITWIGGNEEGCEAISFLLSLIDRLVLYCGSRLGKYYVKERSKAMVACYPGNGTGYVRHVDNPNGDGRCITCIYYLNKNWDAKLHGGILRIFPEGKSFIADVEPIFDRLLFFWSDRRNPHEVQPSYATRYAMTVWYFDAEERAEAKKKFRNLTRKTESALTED

Row | IC50 [1] [nM] | logD (physchem) | IC50 [6] [nM] | SMILES | further results
1 | 2000 | -0.2 | – | Cc1c(Oc2nc3cnccc3c(=O)[nH]2)cnn1C | –
2 | > 100000 | – | > 100000 | O=c1[nH]c(Oc2cnn(Cc3ccccc3)c2)nc2ncccc12 | IC50 [2]: > 100000 nM; IC50 [3]: > 100000 nM; IC50 [4]: > 100000 nM; IC50 [5]: > 100000 nM; IC50 (Prolyl hydroxylase EGLN3): > 100000 nM; IC50 [7]: 31600 nM; IC50 ([8]; read-out: pIC50 (converted)): > 100000 nM
3 | 398 | -0.3 | 7940 | Cn1cc(Oc2nc3cnccc3c(=O)[nH]2)cn1 | –
4 | 501 | – | 10000 | O=c1[nH]c(Oc2ccc(Cl)cc2)nc2cnccc12 | –
5 | 20000 | – | – | O=c1[nH]c(-c2ccccc2)nc2cnccc12 | –
6 | 200 | 0.3 | 10000 | O=c1[nH]c(Oc2cccc(O)c2)nc2cnccc12 | –
7 | 631 | 1.2 | 12600 | O=c1[nH]c(Oc2ccccc2)nc2cnccc12 | –
8 | > 100000 | – | – | O=c1[nH]ncc2cnccc12 | –
9 | 501 | 1.8 | 5010 | O=c1[nH]c(Oc2cnn(Cc3ccccc3)c2)nc2cnccc12 | IC50 [2]: 631 nM; IC50 [3]: 398 nM; IC50 [4]: 501 nM; IC50 [5]: > 100000 nM; IC50 (Prolyl hydroxylase EGLN3): > 100000 nM; IC50 [7]: 63.1 nM; IC50 ([8]; read-out: pIC50 (converted)): 3980 nM; IC50 [9]: 2000 nM
10 | 631 | 2 | 6310 | COc1cccc(Cn2cc(Oc3nc4cnccc4c(=O)[nH]3)cn2)c1 | –
11 | 501 | -0.2 | 12600 | O=c1[nH]c(Oc2cccnc2)nc2cnccc12 | –
12 | 398 | 2.2 | 3980 | O=c1[nH]c(Oc2cnn(C3CCCCC3)c2)nc2cnccc12 | –
13 | 3160 | 4.5 | > 100000 | O=c1[nH]c(OCC2CCCCC2)nc2cnccc12 | –
14 | 398 | 1.9 | 3980 | O=c1[nH]c(Oc2cnn(-c3ccccc3)c2)nc2cnccc12 | –
15 | 2000 | 2.8 | > 100000 | O=c1[nH]c(OCc2ccccc2)nc2cnccc12 | –
16 | ≥ 100000 | – | – | O=c1ncn(CCCc2ccccc2)c2cnccc12 | –

Row | IC50 [1] [nM] | logD (physchem) | IC50 [6] [nM] | SMILES | further results
17 | 2510 | 0 | > 100000 | Cc1nn(C)cc1Oc1nc2cnccc2c(=O)[nH]1 | –
18 | 25100 | – | – | O=c1ncn(Cc2ccccc2)c2cnccc12 | –
19 | – | – | – | Nc1cnccc1C(=O)O | IC50 [4]: 1260 nM
20 | 398 | 1.1 | – | O=c1[nH]c(Oc2ccc(Cl)c(O)c2)nc2cnccc12 | IC50 [2]: 398 nM; IC50 [3]: 316 nM; IC50 [4]: 126 nM; IC50 [5]: > 100000 nM; IC50 (Prolyl hydroxylase EGLN3): > 100000 nM; IC50 [7]: 200 nM; IC50 ([8]; read-out: pIC50 (converted)): 31600 nM; IC50 [9]: 2000 nM
21 | 398 | -0.6 | 7940 | O=c1[nH]c(Oc2cn[nH]c2)nc2cnccc12 | –
22 | 501 | 0.7 | 5010 | CC(C)n1cc(Oc2nc3cnccc3c(=O)[nH]2)cn1 | –
23 | > 100000 | – | – | O=c1[nH][nH]c2cnccc12 | –
24 | 631 | 1.7 | – | O=c1[nH]c(Oc2cnn(C3CCCC3)c2)nc2cnccc12 | IC50 [2]: 794 nM; IC50 [3]: 501 nM; IC50 [4]: 398 nM; IC50 [5]: > 100000 nM; IC50 (Prolyl hydroxylase EGLN3): > 100000 nM; IC50 [7]: 126 nM; IC50 ([8]; read-out: IC50): 2500 nM; IC50 ([8]; read-out: pIC50 (converted)): 5010 nM; IC50 [9]: 2000 nM
25 | 2000 | – | – | O=c1[nH]c(-c2cncc(F)c2)nc2cnccc12 | –
26 | 501 | 2.9 | 2510 | O=c1[nH]c(Oc2cnn(C3CCCCCC3)c2)nc2cnccc12 | –
27 | 7940 | – | – | O=c1[nH]c(-c2cccnc2)nc2cnccc12 | –
28 | 1000 | 1.5 | – | CC(C)c1ccc(Oc2nc3cnccc3c(=O)[nH]2)cn1 | IC50 [2]: 1580 nM; IC50 [3]: 631 nM; IC50 [4]: 398 nM; IC50 [7]: 126 nM; IC50 ([8]; read-out: pIC50 (converted)): 50100 nM; IC50 [9]: 2000 nM
29 | 631 | 0.3 | 12600 | O=c1[nH]c(Oc2cnn(Cc3cccnc3)c2)nc2cnccc12 | –
30 | 3160 | 3.7 | 25100 | O=c1[nH]c(OC2CCCCC2)nc2cnccc12 | –
31 | > 100000 | – | – | O=c1[nH]ccc2cnccc12 | –
